Each structure is given as a SMILES string. Several values for one entry are separate records, joined by “and”; a condition that tells them apart may be missing. Equal values may be shown once.

One experiment relates to C8166. In words: Selectivity index in HIV-1 infected C8166 (human CD4) cells. The class given is functional. In outline:
(§1)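 Selectivity index in C8166 cells, computed as the ratio of TC50 (concentration reducing cell growth by 50%) to EC50 (concentration reducing supernatant reverse transcriptase activity by 50% in HIV-1 IIIB-infected cultures).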

The subject of experiment [1] is Human immunodeficiency virus 1. In words: In vitro antiviral activity against HIV-1 IIIB in C8166 (human CD4) cells. The class given is functional, organism-based. Particulars: Human immunodeficiency virus 1, C8166. In outline:
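HIV-1 IIIB infection of C8166 cells, compounds from DMSO stocks of 25 mM or higher. EC50 is the drug concentration (μM) reducing reverse transcriptase activity of culture supernatants by 50%. Syncytium formation, gp120 ELISA and cytopathic-effect reduction were also scored. Values are the mean of at least three experiments run in triplicate.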

In a further experiment the test system is C8166 (human). In words: In vitro toxicity to C8166 (human CD4) cells.
In the next experiment the test system is Herpes simplex virus 1. Description: Antiviral activity determined against herpes simplex virus type 1 (HSV-1) in vero cells. Particulars: Herpes simplex virus 1, Vero.
Experiment [2] is described as follows: Toxicity which reduces cell growth by 50% against herpes simplex virus type 1 (HSV-1) in vero cells.
Experiment [3] can be described thus: Selectivity index expressed as ratio of TC50 (HIV-1) to EC50 (HIV-1) in C8166 cells. It counts as functional. The procedure, abridged:
as §1

By EC50 is commonly meant the concentration that produces a half-maximal response. `COc1ccc(N2CCN(c3cc4c(cc3N)c(=O)c(C(=O)O)cn4C(C)(C)C)CC2)cc1` came in with an SI in the experiment on C8166 of 1.4. In experiment [1], this compound came in with an EC50 of 9.5 µM. Besides, the TC50 in the experiment on C8166 (human) was 13.8 µM.
For `CC(C)(C)n1cc(C(=O)O)c(=O)c2cc(F)c(N3CCN(c4ccccn4)CC3)cc21` the same measures were 5, 7.5 µM and 40 µM.
In the experiment on C8166, `CCOC(=O)c1cn(C)c2cc(N3CCN(c4ccccn4)CC3)c(N)cc2c1=O` gave an SI of 1.5. The EC50 in experiment [1] was 37 µM; in the experiment with Herpes simplex virus 1 it was greater than 300 µM. Further, the TC50 in the experiment on C8166 (human) was 57 µM; in experiment [2], greater than 300 µM.
For `CC(C)(C)n1cc(C(=O)O)c(=O)c2cc(N)c(N3CCN(c4ccccn4)CC3)cc21` the same measures were 4, 2 µM, 82 µM, 8.1 µM and 290 µM.
In the case of `Nc1cc2c(=O)c(C(=O)O)cn(N3CCN(c4ccccn4)CC3)c2cc1Cl`, in the experiment on C8166, the SI is given as greater than 2. In addition, in experiment [1], the EC50 came to 500 µM. The TC50 with C8166 (human) is greater than 1000 µM.
The matching figures for `Cc1c(N2CCC(C)CC2)c(N)cc2c(=O)c(C(=O)O)cn(C3CC3)c12`: 4, 20 µM and 80 µM.
The matching figures for `Cc1cn([C@H]2C[C@H](N=[N+]=[N-])[C@@H](CO)O2)c(=O)[nH]c1=O` [ZIDOVUDINE]: 25000, 0.02 µM and 500 µM.
For `Cc1c(N2CCc3ccccc3C2)c(N)cc2c(=O)c(C(=O)O)cn(C3CC3)c12` the same measures were 5, 80 µM and 400 µM.
Compound `O=C(O)c1cn(C2CC2)c2cc(N3CCNCC3)c(F)cc2c1=O` [CIPROFLOXACIN] gave an SI with C8166 of 1.6. In experiment [1], the EC50 is 100 µM. The same compound had a TC50 in the experiment on C8166 (human) of 160 µM.
As to `Nc1cc2c(=O)c(C(=O)O)cn(C3CC3)c2cc1N1CCN(c2ccccn2)CC1`, the EC50 stood at 0.7 µM in experiment [1] and 38 µM in the experiment with Herpes simplex virus 1. Moreover, the TC50 with C8166 (human) amounted to 9 µM; in experiment [2], 95 µM.
`Cn1cc(C(=O)O)c(=O)c2cc(F)c(N3CCN(c4ccccn4)CC3)cc21` had an SI in the experiment with C8166 of 5. The same compound gave an EC50 in experiment [1] of 1.3 µM. For the same compound, the TC50 in the experiment on C8166 (human) was determined as 7 µM.
The matching figures for `CC(C)(C)n1cc(C(=O)O)c(=O)c2cc(N)c(N3CCN(c4ccc(F)cc4)CC3)cc21`: 1.2, 8.44 µM and 10.7 µM.
With `COc1ccccc1N1CCN(c2cc3c(cc2N)c(=O)c(C(=O)O)cn3C(C)(C)C)CC1`, the SI in the experiment with C8166 was 6 and 9. In addition, the 50% effective concentration (EC50) was 3.2 µM in experiment [1] and 33 µM with Herpes simplex virus 1. The TC50 came to 20 µM in the experiment on C8166 (human) and 300 µM in experiment [2].
`Cn1cc(C(=O)O)c(=O)c2cc(N)c(N3CCN(c4ccccn4)CC3)cc21`: the SI (in the experiment with C8166; in experiment [3]) was 70 throughout. Besides, the EC50 in experiment [1] was 0.1 µM; in the experiment with Herpes simplex virus 1, 30 µM. Moreover, the TC50 with C8166 (human) was 7 µM; in experiment [2], 270 µM.
Turning to `CC(C)(C)n1cc(C(=O)O)c(=O)c2cc(N)c(N3CCN(c4ncccn4)CC3)cc21`, the SI in the experiment on C8166 is 4. For the same compound, in experiment [1], the midpoint of the response, the EC50, lay at 9.48 µM. In the experiment with C8166 (human), this compound came in with a TC50 of 42.6 µM.
In turn, `CCOC(=O)c1cn(C(C)(C)C)c2cc(N3CCN(c4ccccn4)CC3)c(N)cc2c1=O` registered an SI in the experiment with C8166 of 1.5. Further, the EC50 was 51.2 µM in experiment [1] and greater than 300 µM in the experiment with Herpes simplex virus 1. In addition, the TC50 in the experiment with C8166 (human) was 77.9 µM; in experiment [2] it was greater than 300 µM.
In turn, `CN1CCN(c2c(F)cc3c(=O)c(C(=O)O)cn4c3c2SCC4)CC1` [RUFLOXACIN] had an SI in the experiment with C8166 of 2. Besides, in experiment [1], the concentration for a half-maximal effect (EC50) is 200 µM. The compound also displayed a TC50 in the experiment on C8166 (human) of 400 µM.
The matching figures for `Cc1c(N2CCN(c3ccccn3)CC2)c(N)cc2c(=O)c(C(=O)O)cn(C)c12`: 6, 7.5 µM and 46.2 µM.
The matching figures for `CC(C)(C)n1cc(C(=O)O)c(=O)c2cc(N)c(N3CCc4ccccc4C3)cc21`: 2, 40 µM and 80 µM.
The matching figures for `CNc1cc2c(=O)c(C(=O)O)cn(C)c2cc1N1CCN(c2ccccn2)CC1`: 5, 3.5 µM and 19.5 µM.
As to `O=C(O)c1cn(C2CC2)c2cc(N3CCN(c4ccccn4)CC3)c(F)cc2c1=O`, in the experiment with C8166, the SI is on record as 13. In experiment [1], this compound had an EC50 of 5 µM. Besides, in the experiment with C8166 (human), the TC50 turned out to be 65 µM.

The record behind these values is ChEMBL document CHEMBL1133686, “6-Aminoquinolones as new potential anti-HIV agents” (J Med Chem, 2000).
